A1 apoptosis 2 – A1 inhibition read as caspase activation; MEF A1-2A-BIM cells, caspase-Glo luminescence, 3 h; percent of clofoctol response, DMSO zero; caspase activation, % (no concentration beside the values); 24,000 tested, under 10 active; AID 2465; in the data active = caspase activation above about 5.9%
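System: mouse embryonic fibroblasts co-expressing A1 and BIM (A1-2A-BIM), primed for A1 dependence; amount: 2500 cells/well; doses: 50 nL pinned compound; schedule: cells settled overnight, compound exposure 3 h at 37 °C, 5% CO2; detection: Caspase-Glo 3/7 luminescence, 1 h at room temperature; read-out: Caspase-3/7 activation, seen as rise in luminescence signal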
INS-1E rescue – INS-1E beta cell protection from cytokine death | INS-1E cytokine-induced death, ATP luminescence, 48 h; normalised: neutral wells 0, positive control 100 | protection from cytokine-induced ATP loss, % at 10 µM | 20,000 tested, 0.1% active | AID 488910;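 active = mean replicate protection from cytokine-induced ATP loss at least 50% and at least 75% of replicates each reaching 50%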
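assay system = INS-1E rat insulinoma cells | amount = 8000 cells per well | medium = phenol-red-free RPMI with 5% fetal bovine serum | doses = one compound concentration, pin transfer | timing = 48 h cytokine plus compound treatment, 10 min reagent incubation | also added = IL-1β, TNF-α and IFN-γ cytokine mix | signal = CellTiter-Glo luminescence measuring cellular ATP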
T cruzi intra – intracellular Trypanosoma cruzi inhibition. activity score (inhibition), % at 5.01 µM. 22,000 tested, 4.9% active. intracellular Trypanosoma cruzi in host cells, plate reader. AID 651903; in the data active = activity score above about 55%;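 also: parasites and compound incubated about four days before reading; 0% = median of neutral control wells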
* hit, by the source's call; · = no result shown. Shown is part of a subset that was picked to be rich in hits.

SMILES	A1 apoptosis 2	INS-1E rescue	T cruzi intra
CC1(C)C[C@H]2C[C@H]3C(Br)=CC2(CO1)C(=O)[C@]31CO1	1.5	·	·
C[C@@H]1CN([C@H](C)CO)C(=O)Cc2cc(NC(=O)Nc3ccc4c(c3)OCO4)ccc2O[C@H]1CN(C)C(=O)Nc1ccc(C(F)(F)F)cc1	·	-0.5	-8.6
C[C@H](CO)N1C[C@H](C)[C@H](CN(C)S(=O)(=O)c2ccc(Cl)cc2)Oc2ccc(NC(=O)Nc3ccc(C(F)(F)F)cc3)cc2CC1=O	·	-8.6	63.5*
C[C@@H]1CN([C@H](C)CO)C(=O)Cc2cc(NS(=O)(=O)c3cccs3)ccc2O[C@@H]1CN(C)S(=O)(=O)c1ccccc1	0.5	-1.1	59.3*
COc1ccc(C#Cc2ccc3c(c2)[C@]2(C(=O)N3)[C@H](C(=O)NC[C@H](O)c3ccccc3)[C@H]3C(=O)O[C@H](c4ccccc4)[C@H](c4ccccc4)N3[C@@H]2c2ccccc2OCCO)cc1	1.0	·	·
O=C(CCCCCCC(=O)Nc1ccccc1O)N/N=C/c1ccccn1	0.3	5.8	-1.5
Cc1ccc(S(=O)(=O)N[C@@H](Cc2ccccc2)C(=O)NCCN=[N+]=[N-])cc1	0.9	·	·
O=C(N/N=C/c1cn(Cc2ccccc2)c2ccccc12)c1ccccc1O	·	-10.3	-25.9
C[C@H]1CN([C@@H](C)CO)C(=O)c2cc(NC(=O)Nc3ccc4c(c3)OCO4)ccc2O[C@@H]1CN(C)Cc1ccc2c(c1)OCO2	0.9	-4.4	-1.5
C[C@H](CO)N1C[C@H](C)[C@H](CN(C)CC2CCCCC2)Oc2c(NC(=O)Nc3ccc(C(F)(F)F)cc3)cccc2C1=O	0.5	-82.1	56.3*
C[C@@H]1CCCCO[C@@H](CN(C)Cc2ccc(Cl)c(Cl)c2)[C@@H](C)CN([C@H](C)CO)C(=O)c2cc(NC(=O)Nc3ccc(F)cc3)ccc2O1	·	-13.8	67.1*
COC(=O)[C@H](Cc1ccc(N=[N+]=[N-])cc1)N1CC2=C[C@H]([C@@H](O)Cc3ccccc3)n3c(=O)n(C)c(=O)n3[C@@H]2[C@@H](C2CC2)O1	-0.4	·	·
O=C(CCCCCCC(=O)Nc1ccccc1O)N/N=C/c1cccnc1Cl	·	11.2	-5.9
[N-]=[N+]=NCc1ccccc1C[C@@]1(C(=O)NCCN2CCOCC2)N=C(c2ccc(OCCCO)cc2)O[C@@H]1c1ccccc1	0.0	·	·
Cc1noc(C)c1S(=O)(=O)Nc1ccc2c(c1)C(=O)N([C@H](C)CO)C[C@@H](C)[C@@H](CN(C)C(=O)c1ccncc1)OCCCC[C@H](C)O2	-0.5	·	·
COc1ccc(CN(C)C[C@@H]2Oc3ccc(NC(=O)Nc4cccc5ccccc45)cc3CC(=O)N([C@H](C)CO)C[C@H]2C)cc1	0.6	-4.1	65.0*
C[C@H](CO)N1C[C@H](C)[C@@H](CN(C)Cc2ccc(Oc3ccccc3)cc2)Oc2c(NC(=O)C3CCCCC3)cccc2C1=O	·	-61.7	75.0*
COc1ccc(COC[C@]23N=C4Sc5ccc([N+](=O)[O-])cc5C(=O)N4[C@H](c4ccccc4O2)[C@H]3CO)cc1	-0.4	·	·
O=C(O)CCCCCC(=O)N/N=C/c1cc(Br)cs1	0.5	7.6	-12.1
C[C@H](CO)N1C[C@H](C)[C@H](CN(C)C(=O)Nc2ccc(C(F)(F)F)cc2)Oc2ccc(NC(=O)Nc3cccc4ccccc34)cc2CC1=O	0.2	-19.5	9.1
Cc1noc(C)c1S(=O)(=O)Nc1ccc2c(c1)CC(=O)N([C@H](C)CO)C[C@@H](C)[C@@H](CN(C)Cc1ccc(Oc3ccccc3)cc1)O2	-0.2	12.6	66.6*
COC(=O)CCCCCCC(=O)N/N=C/c1ccco1	1.1	-3.3	-14.1
C[C@@H]1CCCCO[C@H](CN(C)C(=O)C2CCCCC2)[C@@H](C)CN([C@H](C)CO)C(=O)c2cc(NC(=O)Nc3ccc(C(F)(F)F)cc3)ccc2O1	-0.6	-20.7	61.2*
COc1cc(Cl)c(/C=N/NC(=O)CCCCCCC(=O)Nc2ccccc2O)c(Cl)c1OC	·	3.2	-11.7
C[C@H]1CN([C@@H](C)CO)C(=O)c2cc(NC(=O)Nc3ccc(C(F)(F)F)cc3)ccc2O[C@H]1CN(C)Cc1ccc2c(c1)OCO2	·	·	34.2*
SMILES	A1 apoptosis 2	INS-1E rescue	T cruzi intra
C[C@@H]1CN([C@H](C)CO)C(=O)Cc2cc(NS(=O)(=O)c3ccc(F)cc3)ccc2O[C@@H]1CN(C)Cc1ccc(Oc2ccccc2)cc1	-0.3	-32.2	69.3*
C[C@@H]1CN([C@H](C)CO)C(=O)Cc2cc(NS(=O)(=O)c3cccs3)ccc2O[C@@H]1CN(C)S(=O)(=O)c1ccc(Cl)cc1	-1.2	3.6	71.5*
C[C@H](CO)N1C[C@H](C)[C@H](CN(C)Cc2ccc(C(=O)Nc3ccccc3N)cc2)Oc2ccc(N(C)C)cc2CC1=O	·	65.2*	59.0*
O=C(NO)c1ccc(C(=O)N/N=C/c2cc(Br)cc([N+](=O)[O-])c2O)cc1	-4.2	7.6	19.2
Cc1ccc(O)c(/C=N/NC(=O)CCCCCC(=O)O)c1	-0.2	-8.4	0.9
O=C(CCCCC(=O)N/N=C/c1ccccn1)NO	·	2.9	-8.5
C[C@@H]1CCCCO[C@H](CN(C)Cc2ccc(Cl)c(Cl)c2)[C@H](C)CN([C@@H](C)CO)C(=O)c2cc(NC(=O)Nc3ccc(F)cc3)ccc2O1	-1.7	·	·
COc1cc2c(cc1OC)CN(C(=O)[C@H]1[C@@H]3C(=O)O[C@@H](c4ccccc4)[C@@H](c4ccccc4)N3[C@@H](c3ccccc3OCCO)[C@]13C(=O)Nc1ccc(C#CCNC(N)=O)cc13)CC2	-0.5	·	·
Cc1noc(C)c1S(=O)(=O)Nc1ccc2c(c1)CC(=O)N([C@@H](C)CO)C[C@H](C)[C@H](CN(C)Cc1ccc(Oc3ccccc3)cc1)O2	0.0	-20.6	25.8
Cc1noc(C)c1S(=O)(=O)Nc1ccc2c(c1)C(=O)N([C@H](C)CO)C[C@H](C)[C@@H](CN(C)Cc1ccc(Cl)c(Cl)c1)O2	·	-9.8	63.4*
C[C@@H]1CCCCO[C@@H](CN(C)Cc2ccc(Cl)c(Cl)c2)[C@@H](C)CN([C@H](C)CO)C(=O)c2cc(NS(=O)(=O)c3ccc(F)cc3)ccc2O1	0.4	-52.7	55.9*
C[C@@H]1CN([C@H](C)CO)C(=O)c2cccc(NC(=O)NC3CCCCC3)c2O[C@H]1CN(C)Cc1ccc(-c2ccccc2)cc1	·	-7.3	33.9
C[C@@H]1CCCCO[C@H](CN(C)C(=O)Nc2ccc(C(F)(F)F)cc2)[C@H](C)CN([C@H](C)CO)C(=O)c2cc(NC(=O)c3ccccc3)ccc2O1	-0.6	·	·
Cc1ccsc1/C=N/NC(=O)CCCCCCC(=O)NO	-0.3	·	·
C[C@@H]1CN([C@@H](C)CO)C(=O)c2cccc(NC(=O)C3CCCCC3)c2O[C@@H]1CN(C)Cc1ccc(Oc2ccccc2)cc1	·	-65.3	16.9
COc1ccc(S(=O)(=O)N(C)C[C@H]2OCCCC[C@H](C)Oc3ccc(NC(=O)Nc4ccc(C(F)(F)F)cc4)cc3C(=O)N([C@H](C)CO)C[C@H]2C)cc1	0.1	·	·
C[C@@H]1CCCCO[C@H](CN(C)S(=O)(=O)c2ccc(F)cc2)[C@@H](C)CN([C@H](C)CO)C(=O)c2cc(NC(=O)Nc3ccc(F)cc3)ccc2O1	0.3	-7.1	13.7

High-throughput results from PubChem BioAssay.
